Values after ≈ are worked out from the molar mass of the structure shown.

Data set [1] relates to Pseudomonas aeruginosa. The data set can be described thus: Antibacterial activity against Pseudomonas aeruginosa ATCC 27853 at 20 uM relative to control. The class given is functional. In outline:
(§1)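 Screened by CO-ADD at a single concentration of 20 µM; growth inhibition above 50% at this concentration was classed as a hit. Strains and sources are given in Supplementary Information.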

Data set [2] has as its target Carbonic anhydrase 2 (Homo sapiens, UniProt P00918). Nature of the data set: Inhibition of recombinant human CA2 expressed in Escherichia coli assessed as reduction in CO2 hydration by stopped flow assay. In outline:
(§2)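 Stopped-flow assay following the CA-catalysed hydration of CO2 (the physiological reaction); Ki values from three determinations, errors within ±5% of the reported value.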

Data set [3] concerns Staphylococcus aureus. The data set can be described thus: Antibacterial activity against Staphylococcus aureus ATCC 43300. The class given is functional.
Data set [4] has as its system Candida albicans. The data set can be described thus: Antifungal activity against Candida albicans ATCC 90028 at 20 uM by resazurin dye based assay relative to control. The class given is functional. The essentials:
as §1
A general note: The colour change of resazurin is a common sign of viable cells or microbes.

Data set [5] has as its target Carbonic anhydrase 4 (Homo sapiens, UniProt P22748). Nature of the data set: Inhibition of recombinant human CA4 expressed in Escherichia coli assessed as reduction in CO2 hydration by stopped flow assay. The essentials: as §2
For data set [6], the system named is Acinetobacter baumannii. Nature of the data set: Antibacterial activity against Acinetobacter baumannii ATCC 19606 at 20 uM relative to control. Type of data set: functional, ATCC 19606 = CIP 70.34 = JCM 6841. The essentials: as §1
The subject of data set [7] is Klebsiella pneumoniae. The data set can be described thus: Antibacterial activity against Klebsiella pneumoniae ATCC 700603 at 20 uM relative to control. The class given is functional. In outline: as §1
A short description of data set [8]: Cytotoxicity against HEK293 cells. The note with it: human. Type of data set: cell-based.
Data set [9] addresses Carbonic anhydrase 1 (Homo sapiens, UniProt P00915). The data set can be described thus: Inhibition of recombinant human CA1 expressed in Escherichia coli assessed as reduction in CO2 hydration by stopped flow assay. The essentials:
as §2

Data set [10] relates to Escherichia coli. Nature of the data set: Antibacterial activity against Escherichia coli ATCC 25922 at 20 uM relative to control. Type of data set: functional. In outline: as §1
Data set [11] concerns Cryptococcus neoformans. The data set can be described thus: Antifungal activity against Cryptococcus neoformans var. grubii H99 ATCC 208821 at 20 uM by resazurin dye based assay relative to control. The class given is functional. In outline: as §1
For data set [12], the target named is Carbonic anhydrase 9 (Homo sapiens, UniProt Q16790). Nature of the data set: Inhibition of recombinant human CA9 expressed in Escherichia coli assessed as reduction in CO2 hydration by stopped flow assay. The essentials:
as §2

Data set [13] concerns Staphylococcus aureus. The data set can be described thus: Antibacterial activity against Staphylococcus aureus ATCC 43300 at 20 uM relative to control. The class given is functional. In outline: as §1
The subject of data set [14] is Escherichia coli. The data set can be described thus: Antibacterial activity against Escherichia coli ATCC 25922. The class given is functional.

Carbonic anhydrase 1, sequence (P00915 whole entry): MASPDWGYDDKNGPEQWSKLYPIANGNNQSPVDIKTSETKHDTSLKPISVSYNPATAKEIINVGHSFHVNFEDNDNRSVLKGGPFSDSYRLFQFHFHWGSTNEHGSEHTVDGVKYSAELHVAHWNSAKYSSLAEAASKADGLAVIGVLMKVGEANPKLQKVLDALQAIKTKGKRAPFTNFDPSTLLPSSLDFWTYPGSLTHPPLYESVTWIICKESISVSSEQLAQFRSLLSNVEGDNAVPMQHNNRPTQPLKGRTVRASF
Carbonic anhydrase 4, sequence (P22748 whole entry): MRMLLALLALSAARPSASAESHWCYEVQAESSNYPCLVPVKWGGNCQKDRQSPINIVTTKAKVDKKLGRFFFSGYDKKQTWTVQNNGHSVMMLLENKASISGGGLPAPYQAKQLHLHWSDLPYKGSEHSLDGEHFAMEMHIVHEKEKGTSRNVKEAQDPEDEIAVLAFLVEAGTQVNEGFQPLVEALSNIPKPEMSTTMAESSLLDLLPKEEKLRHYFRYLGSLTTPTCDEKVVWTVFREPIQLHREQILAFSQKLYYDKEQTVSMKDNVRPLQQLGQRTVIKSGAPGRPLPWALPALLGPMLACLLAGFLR

For `Nc1nc(Cl)nc2c1ncn2[C@@H]1O[C@H](COS(N)(=O)=O)[C@@H](O)[C@H]1O`, the Activity result was “<=50%” in data set [1]; “<=50%” in [4]; “<=50%” in data set [6]; “<=50%” in [7]; more than 50% in data set [10]; “<=50%” in data set [11]. Further, the Activity result in [13] is “<=50%”. Further, the Ki in data set [2] is 65.2 nM; in data set [5], 234 nM; in [9], 167 nM; in [12], 143 nM. In addition, the MIC in [3] was more than 20 µM; in data set [14], 5 µM (≈ 1.9 µg/mL). Also, in data set [8], the CC50 is less than 150 nM.

As to `Nc1ncnc2c1ncn2[C@@H]1O[C@H](COS(N)(=O)=O)[C@@H](O)[C@H]1O`, the Activity entry in [1], in data set [4], in [6], in data set [7], in data set [10] and in [11] was “<=50%” in each case. The same compound came in with an Activity in [13] of more than 50%. The Ki stood at 3410 nM in data set [2], 4450 nM in data set [5], 6350 nM in data set [9] and 3100 nM in data set [12]. Also, the values for the MIC in data set [3] and in [14] were 10 µM (≈ 3.46 µg/mL) and more than 20 µM, respectively. In data set [8], the midpoint of cytotoxicity, the CC50, lay at 800 nM.

By Ki is commonly meant the equilibrium dissociation constant of an inhibitor or competing ligand from its target. By MIC is commonly meant the least concentration at which growth counts as inhibited. Read a high MIC as weaker potency. As a reminder, the CC50 is the concentration at which the toxic effect on the cells reaches its halfway point. The low end stands for greater toxicity to the cells, the high end for lower toxicity to the cells.

(Values after ChEMBL document CHEMBL4229396, “Synthesis, structure and bioactivity of primary sulfamate-containing natural products” (Bioorg Med Chem Lett, 2018).)
